# Source: ChEMBL document CHEMBL1126839, “Imidazol-1-yl and pyridin-3-yl derivatives of 4-phenyl-1,4-dihydropyridines combining Ca2+ antagonism and thromboxane A2 synthase inhibition” (J Med Chem, 1993)
# Columns and labels:
# Cavia porcellus [1] = species on record: Cavia porcellus; assay: Inhibition of K+ induced contractions of the isolated guinea pig ileum.; format: functional
# Thromboxane-A synthase = biological target: T1, Thromboxane-A synthase (Rattus norvegicus, UniProt P49430); assay: In vitro inhibition of thromboxane B2 production in rat whole blood.; format: functional, tissue-based
# T1 sequence (P49430 whole entry): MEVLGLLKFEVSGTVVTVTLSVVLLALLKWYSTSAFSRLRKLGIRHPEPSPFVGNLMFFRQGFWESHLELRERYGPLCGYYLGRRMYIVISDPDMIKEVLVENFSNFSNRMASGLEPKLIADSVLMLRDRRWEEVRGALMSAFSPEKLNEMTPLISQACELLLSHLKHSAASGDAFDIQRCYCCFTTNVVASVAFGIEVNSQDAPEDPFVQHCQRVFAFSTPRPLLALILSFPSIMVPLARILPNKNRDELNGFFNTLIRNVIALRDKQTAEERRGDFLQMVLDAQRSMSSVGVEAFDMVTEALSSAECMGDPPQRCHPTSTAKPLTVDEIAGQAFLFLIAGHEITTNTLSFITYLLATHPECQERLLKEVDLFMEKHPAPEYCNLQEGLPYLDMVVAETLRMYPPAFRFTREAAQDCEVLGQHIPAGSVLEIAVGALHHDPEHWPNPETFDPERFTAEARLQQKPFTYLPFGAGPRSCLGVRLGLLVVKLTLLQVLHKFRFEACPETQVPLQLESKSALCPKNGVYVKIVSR
# Cavia porcellus [2] = species on record: Cavia porcellus; assay: Tested for [Ca2+] antagonism in guinea pig atria; format: functional
# How it was run: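 Male guinea pig (0.5–0.8 kg) spontaneously beating atria in oxygenated (95% O2/5% CO2) Locke solution at 37 °C under 1 g preload, rested 60 min. Compounds added cumulatively with 30 min contact per concentration. Isometric contraction recorded; IC25 from computerized regression analysis.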
# Cavia porcellus [3] = species on record: Cavia porcellus; assay: Tested for [Ca2+] antagonism in guinea pig ileum; format: functional
# How it was run: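 Screening preparation under 1 g tension; isometric contractions to 60 mM KCl elicited at 15-min intervals without and with increasing compound concentrations. IC50 (concentration inhibiting the KCl response by 50%) from least-squares regression.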
# Cavia porcellus [4] = species on record: Cavia porcellus; assay: Tested for [Ca2+] antagonism in guinea pig right ventricle; format: functional; settings: Heart right ventricle
# How it was run: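 Male guinea pig (0.5–0.8 kg) right ventricular strips (10 × 2 mm) in oxygenated Tyrode at 29 °C, 1 g preload. Electrically paced (3 ms, 2 Hz) for 60 min, depolarized with 22 mM KCl, then contractility restored with 10 μM histamine at 0.2 Hz pacing. Isometric contraction recorded; IC50 from computerized regression analysis.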
# Oryctolagus cuniculus = species on record: Oryctolagus cuniculus; assay: Tested for [Ca2+] antagonism in rabbit renal artery; format: functional
# How it was run: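 Isolated renal artery under 1 g tension; isometric contractions to 60 mM KCl repeated at 30 min intervals without and with increasing concentrations of test compound or nifedipine as reference. IC50 from the concentration–response.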
IC50 (Cavia porcellus [1]),IC50 (Thromboxane-A synthase),Structure (SMILES),IC25 (Cavia porcellus [2]),IC50 (Cavia porcellus [3]),IC50 (Cavia porcellus [4]),IC50 (Oryctolagus cuniculus)
460 nM,> 1000 nM,CCOC(=O)C1=C(C)N=C(C)/C(=C(/O)OCC)C1c1ccccc1-n1ccnc1 (centres undefined),,,,
> 10000 nM,260 nM,CO/C(O)=C1\C(C)=NC(C)=C(C(C)=O)C1c1cccc(-n2ccnc2)c1 (centres undefined),,,,
50 nM,220 nM,CCO/C(O)=C1\C(C)=NC(C)=C(C(=O)OCCN(C)Cc2ccccc2)C1c1cccc(-n2ccnc2)c1 (centres undefined),,,,
60 nM,170 nM,CCOC(=O)C1=C(C)N=C(C)/C(=C(/O)OCC)C1c1cccc(-n2ccnc2)c1 (centres undefined),94.2 nM,61.5 nM,2150 nM,111 nM
1960 nM,> 1000 nM,CCO/C(O)=C1\C(C)=NC(C)=C(C(=O)O)C1c1cccc(-n2ccnc2)c1 (centres undefined),,,,
100 nM,280 nM,CCOC(=O)C1=C(C)N=C(C)/C(=C(/O)OCC)C1c1cccc(-c2cccnc2)c1 (centres undefined),,,,
1500 nM,> 1000 nM,CC1=NC(C)=C(C(=O)OCC(C)C)C(c2cccc(-c3cccnc3)c2)/C1=C(\O)OCC(C)C (centres undefined),,,,
60 nM,> 1000 nM,CCO/C(O)=C1\C(C)=NC(C)=C(C(=O)OCCN(C)Cc2ccccc2)C1c1cccc(-c2cccnc2)c1 (centres undefined),,,,
970 nM,> 1000 nM,CCOC(=O)C1=C(CC)N=C(CC)/C(=C(/O)OCC)C1c1cccc(-n2ccnc2)c1 (centres undefined),,,,
1950 nM,400 nM,CCO/C(O)=C1\C(COC)=NC(C)=C(C(=O)OC)C1c1cccc(-n2ccnc2)c1 (centres undefined),,,,
1670 nM,730 nM,CCOC(=O)C1=C(C)N=C(C)/C(=C(/O)OCC)C1c1cccc(Cn2ccnc2)c1 (centres undefined),,,,
23000 nM,> 1000 nM,CCOC(=O)C1=C(C)N=C(C)/C(=C(/O)OCC)C1c1ccc(-n2ccnc2)cc1 (centres undefined),,,,
260 nM,240 nM,CCO/C(O)=C1\C(C)=NC(C)=C(C(=O)OC)C1c1cccc(-n2ccnc2)c1 (centres undefined),,,,
850 nM,270 nM,COC(=O)C1=C(C)N=C(C)/C(=C(/O)OC)C1c1cccc(-n2ccnc2)c1 (centres undefined),,,,
8840 nM,640 nM,CCOC(=O)C1=C(C)N(C)C(C)=C(C(=O)OCC)C1c1cccc(-n2ccnc2)c1,,,,
> 10000 nM,> 1000 nM,CCOC(=O)c1c(C)nc(C)c(C(=O)OCC)c1-c1cccc(-n2ccnc2)c1,,,,
2370 nM,300 nM,CCO/C(O)=C1\C(COCCN)=NC(C)=C(C(=O)OC)C1c1cccc(-n2ccnc2)c1 (centres undefined),,,,

Structure (SMILES),IC50 (Cavia porcellus [1]),IC50 (Thromboxane-A synthase),IC25 (Cavia porcellus [2]),IC50 (Cavia porcellus [3]),IC50 (Cavia porcellus [4]),IC50 (Oryctolagus cuniculus)
COC(=O)C1=C(C)NC(C)=C(C(=O)OC)C1c1ccccc1[N+](=O)[O-] [NIFEDIPINE],4 nM,> 10000 nM,31.5 nM,4.7 nM,57.8 nM,6.9 nM
